TRPC4 PAM – allosteric potentiators of mouse TRPC4 channel | Q9QUQ5 | HEK293 TRPC4beta/mu-opioid, DAMGO EC20, Fluo-4 Ca2+ flux; active compounds read high | B-score at 10 µM | 0.42% of 310,000 active;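 active = B-score of calcium response area above 5 SD of library B-scores, with initial fluorescence ratio within 5 SD of library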;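 also: B-score of integrated fluorescence ratio over time as area under calcium response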
Target sequence (Q9QUQ5 whole entry, looked up): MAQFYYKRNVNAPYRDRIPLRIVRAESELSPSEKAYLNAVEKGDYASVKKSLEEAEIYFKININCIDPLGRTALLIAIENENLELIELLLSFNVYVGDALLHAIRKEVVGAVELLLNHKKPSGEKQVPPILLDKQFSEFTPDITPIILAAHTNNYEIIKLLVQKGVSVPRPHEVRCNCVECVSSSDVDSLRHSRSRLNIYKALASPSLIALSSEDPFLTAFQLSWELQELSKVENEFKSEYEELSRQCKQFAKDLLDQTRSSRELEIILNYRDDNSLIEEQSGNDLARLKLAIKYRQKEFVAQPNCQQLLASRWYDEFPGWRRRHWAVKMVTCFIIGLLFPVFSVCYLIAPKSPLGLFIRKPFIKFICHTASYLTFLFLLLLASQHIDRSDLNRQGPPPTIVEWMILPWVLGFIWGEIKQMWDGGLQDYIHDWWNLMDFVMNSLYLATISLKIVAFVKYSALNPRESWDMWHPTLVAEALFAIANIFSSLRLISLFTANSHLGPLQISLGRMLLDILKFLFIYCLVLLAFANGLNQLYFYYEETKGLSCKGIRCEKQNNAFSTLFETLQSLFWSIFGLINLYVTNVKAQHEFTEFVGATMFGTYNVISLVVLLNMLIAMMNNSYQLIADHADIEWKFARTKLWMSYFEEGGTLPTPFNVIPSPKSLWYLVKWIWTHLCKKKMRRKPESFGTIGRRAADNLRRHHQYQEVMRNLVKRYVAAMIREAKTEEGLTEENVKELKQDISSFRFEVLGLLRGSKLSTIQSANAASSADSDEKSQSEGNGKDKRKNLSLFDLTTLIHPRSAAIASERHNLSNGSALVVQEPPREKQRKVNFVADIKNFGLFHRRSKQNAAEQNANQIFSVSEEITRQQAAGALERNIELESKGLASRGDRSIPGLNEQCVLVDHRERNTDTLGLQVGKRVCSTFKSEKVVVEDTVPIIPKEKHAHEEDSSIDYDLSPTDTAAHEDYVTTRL
TRPC4 block – inhibitors of mouse TRPC4 channel | Q9QUQ5 | HEK293 TRPC4beta/mu-opioid, DAMGO-evoked Fluo4 calcium flux; active compounds read low | B-score at 10 µM | 0.39% of 300,000 active;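 active = B-score over 3 SD under the library average, no early fluorescence shift, positive overall ratio signal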
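System: stable TRPC4beta/mu-opioid receptor HEK293 cells; Dosing: single-point compound dosing; Measured by: Fluo4 Ca2+ flux fluorescence; Read-out basis: per-well B score of integrated baseline-normalized Fluo4 ratio.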
TRPC4 act – opens the mouse TRPC4 cation channel | Q9QUQ5 | HEK293 TRPC4beta/mu-opioid, Fluo4 calcium fluorescence; active compounds read high | B-score at 10 µM | 0.49% of 310,000 active;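 active = B-score above 5 SD of library B-scores, and initial fluorescence ratio not above library mean plus 5 SD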;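 also: positive B-score marks a calcium rise read as TRPC4 activation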
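Incubation: 45 min room-temperature Fluo4 loading, 110 s read / System: HEK293 cells stably co-expressing mouse TRPC4beta and mu-opioid receptor / Signal: Fluo4 fluorescence, kinetic / Control set: buffer (low) and maximal DAMGO (high) / Measure: integrated baseline-normalised fluorescence ratio, converted to per-well B score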
TRPC6 activator – activates the mouse TRPC6 cation channel; 0.13% of 310,000 active; HEK293-TRPC6 membrane potential dye fluorescence; active compounds read high; B-score at 10 µM; AID 2550;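 active = B-score of the integrated fluorescence ratio above library mean plus 3 SD, and starting fluorescence ratio within library mean plus 5 SD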;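 also: higher score means more depolarization so channel activation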
TRPC6 inh – inhibitors of mouse TRPC6 channel. HEK293-TRPC6, membrane potential dye, ACh-evoked depolarization; active compounds read low. B-score at 10 µM. 1.1% of 310,000 active;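 active = B-score under library mean minus 3 SD, initial fluorescence not abnormally high, positive integrated signal ratio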;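 also: B-score derived from integrated fluorescence ratio over the kinetic read; more negative B-score means stronger inhibition of depolarization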
TRPC4 sel inh 2 – second check of whether TRPC6 inhibitors also affect mouse TRPC4 | shares compounds with TRPC6 inh | HEK293 TRPC4/MOR, membrane potential dye fluorescence; channel activated by saturating DAMGO dose | inhibition, % at 10 µM | 42% of 920 active | AID 2776;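 active = compounds whose fluorescence signal differed from control wells by over 3 SD, either direction, in both duplicate plates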
TRPC4 spec – tests whether TRPC6 inhibitors also affect mouse TRPC4. shares compounds with TRPC6 inh. activity change, negative = inhibition, % at 10 µM. 61% of 920 active. HEK293 TRPC4/mu-opioid, membrane potential fluorescence;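 active = rise or fall in signal beyond 3 SD of buffer-only wells in both replicate plates, either sign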;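 also: integrated kinetic ratio of fluorescence range over baseline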
HEK293 MPD ctr 2-1 – second check of TRPC6 inhibitor effects in parental HEK293 cells; 31% of 920 active; shares compounds with TRPC6 inh; AID 2779; parental HEK293 membrane potential dye fluorescence; maximal acetylcholine challenge after compound addition; signal change vs control, % at 10 µM;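 active = membrane potential signal moving either way by over 3 SD of the maximum-effect control, in both duplicate plates, meaning non-specific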
HEK293 MPD ctr-1 – counter-screen for TRPC6 inhibitors: effect in parental HEK293 cells. shares compounds with TRPC6 inh. parental HEK293 membrane potential dye fluorescence. membrane potential signal change, % at 10 µM. 60% of 920 active;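 active = membrane potential signal shifting up or down by more than 3 SD of buffer-only wells, on both duplicate plates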
HEK293 MPD ctr-2 – counter-screen for TRPC6 modulators: effect in parental HEK293 cells. shares compounds with TRPC6 inh. membrane potential dye fluorescence. membrane potential signal change, % at 10 µM. 51% of 2,400 active. AID 488924;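 active = membrane potential signal moves up or down beyond 5 SD from buffer-only wells, on both duplicate plates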
HEK293 MPD ctr 2-2 – second check of TRPC6 modulator effects in parental HEK293 cells; membrane potential dye fluorescence; after compound, maximal acetylcholine stimulation; inhibition, % at 10 µM; shares compounds with TRPC6 inh; 14% of 2,400 active; AID 488926;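 active = membrane potential signal drops by more than 5 SD from the mean control signal, in both duplicate plates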;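 also: plate controls were acetylcholine ECmax control wells for no effect and buffer only wells for full effect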
TRPC4/MOR mod – mouse TRPC4 off-target activity of TRPC6 modulators. 69% of 2,400 active. HEK293 TRPC4/mu-opioid, membrane potential fluorescence. percent change from control (negative = decrease, positive = increase), % at 10 µM. shares compounds with TRPC6 inh. AID 488927;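 active = membrane potential signal moved up or down beyond 5 SD of buffer control wells, in both duplicate plates, actives on both sides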;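 also: plate controls were assay buffer wells for no effect and DAMGO maximal-effect wells for full effect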
TRPC4 ctr inh 2 – second check of whether TRPC6 modulators also affect mouse TRPC4; shares compounds with TRPC6 inh; HEK293 TRPC4/mu-opioid, membrane potential dye fluorescence; stimulated with maximal-effect DAMGO; inhibition, % at 10 µM; 55% of 2,400 active;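 active = drop in membrane potential signal beyond 5 SD of the control wells in both duplicate plates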;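 also: TRPC4 counter screen for TRPC6 hits run under conditions tuned for TRPC6 not TRPC4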
TRPC6 inh conf – confirmation of mouse TRPC6 inhibitors. shares compounds with TRPC6 inh. HEK293-TRPC6, membrane potential dye, ACh-evoked depolarization. inhibition, % at 10 µM. 43% of 3,300 active. AID 488960;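 active = fluorescence ratio falls more than 5 SD below the full-stimulation control mean, in both duplicate runs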;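 also: integrated fluorescence ratio of peak minus minimum over baseline after agonist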
TRPC6 act confirm – mouse TRPC6 activator confirmation | shares compounds with TRPC6 inh | activation, % at 10 µM | 11% of 2,800 active | HEK293-TRPC6 membrane potential dye fluorescence, FDSS;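 active = ratio signal rise beyond 5 SD above unstimulated control wells' mean, seen in both duplicate runs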;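 also: plate controls were buffer EC0 wells for no effect and acetylcholine ECmax response for full effect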
Active calls of the source: *. A selection: hits, their analogues and other compounds. The true share with any hit is near 2.3%.

What do the screens show for `CC(=O)N1CCN(c2ccc(N=Cc3c(O)n(Cc4ccccc4)c(=O)[nH]c3=O)cc2)CC1`?
TRPC4 PAM: inactive; TRPC4 block: inactive; TRPC4 act: inactive; TRPC6 activator: inactive; TRPC6 inh: -5.57*; HEK293 MPD ctr-2: 188.0%*; HEK293 MPD ctr 2-2: inactive; TRPC4/MOR mod: -23.5%*; TRPC4 ctr inh 2: inactive; TRPC6 inh conf: inactive; TRPC6 act confirm: inactive

How did N=C(SC1CC(=O)N(c2ccc(F)cc2)C1=O)N1N=C(c2ccccc2)CC1c1ccccc1 (centres undefined) do in these assays?
TRPC4 PAM: inactive; TRPC4 block: inactive; TRPC4 act: inactive; TRPC6 activator: inactive; TRPC6 inh: -7.65*; TRPC4 sel inh 2: inactive; TRPC4 spec: inactive; HEK293 MPD ctr 2-1: inactive; HEK293 MPD ctr-1: inactive; TRPC6 inh conf: inactive; TRPC6 act confirm: inactive

Results for COc1cc(OC)c2c(-c3ccccc3)cc(=O)oc2c1C(CCN1CCCC(C)C1)c1ccc(N(C)C)cc1 (centres undefined) ?
TRPC4 PAM: inactive; TRPC4 block: inactive; TRPC4 act: inactive; TRPC6 activator: inactive; TRPC6 inh: -5.9*; HEK293 MPD ctr-2: inactive; HEK293 MPD ctr 2-2: inactive; TRPC4/MOR mod: inactive; TRPC4 ctr inh 2: 69.0%*; TRPC6 inh conf: 40.0%*; TRPC6 act confirm: inactive

Results for N=c1c(C(=O)NC2CCCC2)cc2c(=O)n3ccccc3nc2n1CCN1CCOCC1 ?
TRPC4 PAM: inactive; TRPC4 block: inactive; TRPC4 act: inactive; TRPC6 activator: inactive; TRPC6 inh: inactive

Results for COc1ccc(CCn2c(=N)c(C(=O)NCCN3CCOCC3)cc3c(=O)n4ccccc4nc32)cc1OC ?
TRPC4 PAM: inactive; TRPC4 block: inactive; TRPC4 act: inactive; TRPC6 activator: inactive; TRPC6 inh: -5.59*; HEK293 MPD ctr-2: 151.5%*; HEK293 MPD ctr 2-2: 109.0%*; TRPC4/MOR mod: 54.0%*; TRPC4 ctr inh 2: 44.5%*; TRPC6 inh conf: 63.5%*

How did NS(=O)(=O)c1ccc(CCNC(=O)NC2(C(F)(F)F)Oc3ccccc3O2)cc1 do in these assays?
TRPC4 PAM: inactive; TRPC4 block: inactive; TRPC4 act: inactive; TRPC6 activator: inactive; TRPC6 inh: -5.74*; HEK293 MPD ctr-2: inactive; HEK293 MPD ctr 2-2: inactive; TRPC4/MOR mod: inactive; TRPC4 ctr inh 2: inactive; TRPC6 inh conf: inactive; TRPC6 act confirm: inactive

Results for CN(C1=C(NC(=O)c2ccc(Cl)cc2)C(=O)c2ccccc2C1=O)c1ccccc1 ?
TRPC4 PAM: inactive; TRPC4 block: inactive; TRPC4 act: inactive; TRPC6 activator: inactive; TRPC6 inh: -5.14*; HEK293 MPD ctr-2: -99.5%*; HEK293 MPD ctr 2-2: inactive; TRPC4/MOR mod: -31.5%*; TRPC4 ctr inh 2: 65.0%*; TRPC6 inh conf: inactive; TRPC6 act confirm: inactive

Results for O=C(c1cccc(F)c1)N1CCN(C2CCCCC2)CC1 ?
TRPC4 PAM: inactive; TRPC4 block: inactive; TRPC4 act: inactive; TRPC6 activator: inactive; TRPC6 inh: inactive

What do the screens show for `CCc1ccc(S(=O)(=O)NCc2csc(C)n2)cc1`?
TRPC4 PAM: inactive; TRPC4 block: inactive; TRPC4 act: inactive; TRPC6 activator: inactive; TRPC6 inh: inactive

How did COCCCN(CC(=O)NCc1ccccc1)S(=O)(=O)c1ccc(C)cc1 do in these assays?
TRPC4 PAM: inactive; TRPC4 block: inactive; TRPC4 act: inactive; TRPC6 activator: inactive; TRPC6 inh: -6.31*; HEK293 MPD ctr-2: inactive; HEK293 MPD ctr 2-2: inactive; TRPC4/MOR mod: inactive; TRPC4 ctr inh 2: inactive; TRPC6 inh conf: inactive; TRPC6 act confirm: inactive

How did CC(Oc1ccc2ccc(=O)oc2c1)C(=O)NCCN1CCOCC1 (centres undefined) do in these assays?
TRPC4 PAM: inactive; TRPC4 block: inactive; TRPC4 act: inactive; TRPC6 activator: inactive; TRPC6 inh: inactive

What do the screens show for `CSc1ncccc1C(=O)NCCc1ccc(S(N)(=O)=O)cc1`?
TRPC4 PAM: inactive; TRPC4 block: inactive; TRPC4 act: inactive; TRPC6 activator: inactive; TRPC6 inh: inactive

Results for Cc1cccc(OCC(=O)NCCCNC(=O)c2ccc(C)nc2)c1 ?
TRPC4 PAM: inactive; TRPC4 block: inactive; TRPC4 act: inactive; TRPC6 activator: inactive; TRPC6 inh: inactive

Results for CCN(CC)c1ccc(/C=C2/C(=O)ON=C2C)cc1 ?
TRPC4 PAM: inactive; TRPC4 block: inactive; TRPC4 act: inactive; TRPC6 activator: 12.9*; TRPC6 inh: inactive; HEK293 MPD ctr-2: 799.0%*; HEK293 MPD ctr 2-2: inactive; TRPC4/MOR mod: 59.0%*; TRPC4 ctr inh 2: inactive; TRPC6 inh conf: inactive; TRPC6 act confirm: 133.0%*

Results for CNC(=O)c1cc2c(=O)n3cc(C)ccc3nc2n(C(C)C)c1=N ?
TRPC4 PAM: inactive; TRPC4 block: inactive; TRPC4 act: inactive; TRPC6 activator: inactive; TRPC6 inh: -7.45*; HEK293 MPD ctr-2: -157.0%*; HEK293 MPD ctr 2-2: 111.0%*; TRPC4/MOR mod: -48.5%*; TRPC4 ctr inh 2: 51.0%*; TRPC6 inh conf: 84.0%*; TRPC6 act confirm: inactive

Screening results (PubChem BioAssay)
